According to ChEMBL document CHEMBL2311406, “Structure-based design of high-affinity macrocyclic peptidomimetics to block the menin-mixed lineage leukemia 1 (MLL1) protein-protein interaction” (J Med Chem, 2013):
*1 amine or outer side, *2 acyl side, *3 side chain or, on linkers, in order; H or OH if unused. Where a SMILES comes first, the peptide text is derived from it. Bridges are numbered along the chain shown (N, C = ends). [ ]: non-standard residue; d: D form. The star is where a group is joined. 5FAM = O=C1OC2(c3ccc(O)cc3Oc3cc(O)ccc32)c2ccc(C(=O)*)cc21; Ala(indol-2-yl) = N[C@@H](Cc1cc2ccccc2[nH]1)C(=O)O; Phe(3-CF3) = N[C@@H](Cc1cccc(C(F)(F)F)c1)C(=O)O; Phe(3-Ph) = N[C@@H](Cc1cccc(-c2ccccc2)c1)C(=O)O; hhhhLys = O=C([C@H](CCCCCCCCN[*:3])N[*:1])[*:2]; X2 = CC(C)Cc1cccc(C[C@H](N[*:1])C(=O)[*:2])c1; Phe(3,5-F2) = N[C@@H](Cc1cc(F)cc(F)c1)C(=O)O; X1 = CCc1cccc(C[C@H](N[*:1])C(=O)[*:2])c1; Phe(3-Cl) = N[C@@H](Cc1cccc(Cl)c1)C(=O)O; Phe(4-Cl) = N[C@@H](Cc1ccc(Cl)cc1)C(=O)O; NH(CH2)9CO = O=C(CCCCCCCCCN[*:1])[*:2]; Phe(2-Cl) = N[C@@H](Cc1ccccc1Cl)C(=O)O; Phe(3-F) = N[C@@H](Cc1cccc(F)c1)C(=O)O; Phe(3-Me) = Cc1cccc(C[C@H](N)C(=O)O)c1; Phe(4-F) = N[C@@H](Cc1ccc(F)cc1)C(=O)O; Phe(2-F) = N[C@@H](Cc1ccccc1F)C(=O)O; Cha = N[C@@H](CC1CCCCC1)C(=O)O; Ahp(2) = CCCCC[C@H](N)C(=O)O; hLys = NCCCCC[C@H](N)C(=O)O; AEEEA = NCCOCCOCCOCC(=O)O; Ac5c = NC1(C(=O)O)CCCC1; Abu = CC[C@H](N)C(=O)O; Ac4c = NC1(C(=O)O)CCC1; Ac3c = NC1(C(=O)O)CC1; Aib = CC(C)(N)C(=O)O

Target: T1, Menin (Homo sapiens, UniProt O00255)
T1 sequence (O00255 whole entry): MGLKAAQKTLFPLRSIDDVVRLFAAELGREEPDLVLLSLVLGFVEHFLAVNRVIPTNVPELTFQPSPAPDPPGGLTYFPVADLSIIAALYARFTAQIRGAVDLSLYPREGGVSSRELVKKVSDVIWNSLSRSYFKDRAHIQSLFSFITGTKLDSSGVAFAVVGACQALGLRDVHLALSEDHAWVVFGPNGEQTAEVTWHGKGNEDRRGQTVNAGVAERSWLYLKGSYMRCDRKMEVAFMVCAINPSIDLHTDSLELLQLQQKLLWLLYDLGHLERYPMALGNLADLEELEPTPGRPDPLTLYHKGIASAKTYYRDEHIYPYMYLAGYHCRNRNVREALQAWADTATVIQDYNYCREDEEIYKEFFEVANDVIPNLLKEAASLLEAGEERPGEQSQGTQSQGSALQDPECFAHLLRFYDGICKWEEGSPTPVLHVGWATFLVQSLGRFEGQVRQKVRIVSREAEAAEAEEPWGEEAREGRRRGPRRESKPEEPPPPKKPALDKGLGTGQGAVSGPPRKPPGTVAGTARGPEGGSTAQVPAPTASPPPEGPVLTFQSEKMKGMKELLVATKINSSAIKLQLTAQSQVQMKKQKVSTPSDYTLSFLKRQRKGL
Test: Binding affinity to menin (unknown origin) after 60 mins by fluorescence polarization assay
How it was run: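 Competitive FP with fluorescein-labeled peptide tracers. Compound in DMSO (2% final) was added to a preincubated menin/tracer complex in 100 mM potassium phosphate pH 7.5 with 100 μg/mL bovine γ-globulin and 0.02% sodium azide. Menin/tracer/detergent were 30 nM/3 nM/0.005% Triton X-100 or 3 nM/2 nM/0.02% Tween-20. Ki was derived from the fitted IC50, probe Kd and assay concentrations.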

Row | Compound | IC50 [nM] | Ki [nM] | Kd [nM]
1 | N=C(N)NCCC[C@@H]1NC(=O)C2(CCC2)NC(=O)[C@@H]2CCCN2C(=O)[C@H](Cc2cccc(-c3ccccc3)c2)NC(=O)[C@@H](N)CCCCCCCCNC(=O)[C@@H]2CCCN2C1=O (H-[hhhhLys][Phe(3-Ph)]P[Ac4c]RP; lactam 1-C) | 39400 | 14000 | –
2 | CC(=O)N[C@H]1CCCCCCCCNC(=O)[C@@H]2CCCN2C(=O)[C@H](CCCNC(=N)N)NC(=O)[C@H](C)NC(=O)[C@@H]2CCCN2C(=O)[C@H](Cc2ccccc2)NC1=O (Ac-[hhhhLys]FPARP; lactam 1-C) | 2160 | 586 | –
3 | N=C(N)NCCC[C@@H]1NC(=O)C2(CCC2)NC(=O)[C@@H]2CCCN2C(=O)[C@H](CC2CCCCC2)NC(=O)[C@@H](N)CCCCCCCCNC(=O)[C@@H]2CCCN2C1=O (H-[hhhhLys][Cha]P[Ac4c]RP; lactam 1-C) | 3330 | 862 | –
4 | CCCCC[C@H](NC(=O)[C@H](Cc1c[nH]c2ccccc12)NC(=O)[C@H](CCCNC(=N)N)NC(C)=O)C(=O)N[C@@H](Cc1ccccc1)C(=O)N1CCC[C@H]1C(=O)N[C@@H](C)C(=O)N[C@@H](CCCNC(=N)N)C(=O)N1CCC[C@H]1C(=O)NCC (Ac-RW[Ahp(2)]FPARP-NHEt) | 7390 | 2170 | –
5 | C[C@@H]1NC(=O)[C@@H]2CCCN2C(=O)[C@H](Cc2ccccc2)NC(=O)[C@@H](N)CCCCCCCCNC(=O)[C@@H]2CCCN2C(=O)[C@H](CCCNC(=N)N)NC1=O (H-[hhhhLys]FPARP; lactam 1-C) | 665 | 197 | –
6 | Ac-RWRFPAR-NH2 | 85300 | 25500 | –
7 | CC(C)Cc1cccc(C[C@@H]2NC(=O)[C@@H](N)CCCCCCCCNC(=O)[C@@H]3CCCN3C(=O)[C@H](CCCNC(=N)N)NC(=O)C3(CCC3)NC(=O)[C@@H]3CCCN3C2=O)c1 (H-[hhhhLys][X2]P[Ac4c]RP; lactam 1-C) | 36000 | 11600 | –
8 | N=C(N)NCCC[C@@H]1NC(=O)C2(CCC2)NC(=O)[C@@H]2CCCN2C(=O)[C@H](Cc2cccc(F)c2)NC(=O)[C@@H](N)CCCCCCCCNC(=O)[C@@H]2CCCN2C1=O (H-[hhhhLys][Phe(3-F)]P[Ac4c]RP; lactam 1-C) | 25.1 | 6.8 | –
9 | Ac-RFPARP-NH2 | 9570 | 2850 | –
10 | N=C(N)NCCC[C@@H]1NC(=O)C2(CCC2)NC(=O)[C@@H]2CCCN2C(=O)[C@H](Cc2cccc(Cl)c2)NC(=O)[C@@H](N)CCCCCCCCNC(=O)[C@@H]2CCCN2C1=O (H-[hhhhLys][Phe(3-Cl)]P[Ac4c]RP; lactam 1-C) | 159 | 44.6 | –
11 | CC(=O)N[C@@H](CCCNC(=N)N)C(=O)N[C@@H](Cc1c[nH]c2ccccc12)C(=O)N[C@H]1CCCCCCCCCNC(=O)[C@@H]2CCCN2C(=O)[C@H](CCCNC(=N)N)NC(=O)[C@H](C)NC(=O)[C@@H]2CCCN2C(=O)[C@H](Cc2ccccc2)NC1=O | 144 | 42.5 | –
12 | Ac-RWRFPARP-NH2 | 232 | 71.1 | –
13 | N=C(N)NCCC[C@@H]1NC(=O)C2(CCC2)NC(=O)[C@@H]2CCCN2C(=O)[C@H](Cc2cccc(C(F)(F)F)c2)NC(=O)[C@@H](N)CCCCCCCCNC(=O)[C@@H]2CCCN2C1=O (H-[hhhhLys][Phe(3-CF3)]P[Ac4c]RP; lactam 1-C) | 2520 | 725 | –
14 | C[C@@H]1NC(=O)[C@@H]2CCCN2C(=O)[C@H](Cc2ccccc2)NC(=O)CCCCCCCCCNC(=O)[C@@H]2CCCN2C(=O)[C@H](CCCNC(=N)N)NC1=O (cyclo(ARP[NH(CH2)9CO]FP)) | 6450 | 1840 | –
15 | N=C(N)NCCC[C@@H]1NC(=O)C2(CCC2)NC(=O)[C@@H]2CCCN2C(=O)[C@H](Cc2ccc(Cl)cc2)NC(=O)[C@@H](N)CCCCCCCCNC(=O)[C@@H]2CCCN2C1=O (H-[hhhhLys][Phe(4-Cl)]P[Ac4c]RP; lactam 1-C) | 2010 | 549 | –
16 | N=C(N)NCCC[C@@H]1NC(=O)C2(CCCC2)NC(=O)[C@@H]2CCCN2C(=O)[C@H](Cc2ccccc2)NC(=O)[C@@H](N)CCCCCCCCNC(=O)[C@@H]2CCCN2C1=O (H-[hhhhLys]FP[Ac5c]RP; lactam 1-C) | 6320 | 1660 | –

Row | Compound | IC50 [nM] | Ki [nM] | Kd [nM]
17 | CC[C@@H]1NC(=O)[C@@H]2CCCN2C(=O)[C@H](Cc2ccccc2)NC(=O)[C@@H](N)CCCCCCCCNC(=O)[C@@H]2CCCN2C(=O)[C@H](CCCNC(=N)N)NC1=O (H-[hhhhLys]FP[Abu]RP; lactam 1-C) | 10700 | 3180 | –
18 | Ac-RWRFPARPGTGRR-NH2 | 11.4 | 2.9 | –
19 | CC(=O)N[C@@H](CCCNC(=N)N)C(=O)N[C@@H](Cc1c[nH]c2ccccc12)C(=O)N[C@H]1CCCCCCNC(=O)[C@@H]2CCCN2C(=O)[C@H](CCCNC(=N)N)NC(=O)[C@H](C)NC(=O)[C@@H]2CCCN2C(=O)[C@H](Cc2ccccc2)NC1=O | 63.3 | 17.5 | –
20 | N=C(N)NCCC[C@H](NC(=O)COCCOCCOCCNC(=O)c1ccc2c(c1)C(=O)OC21c2ccc(O)cc2Oc2cc(O)ccc21)C(=O)N[C@@H](Cc1cc2ccccc2[nH]1)C(=O)N[C@H]1CCCCCCCCNC(=O)[C@@H]2CCCN2C(=O)[C@H](CCCNC(=N)N)NC(=O)C2(CCC2)NC(=O)[C@@H]2CCCN2C(=O)[C@H](Cc2cc(F)cc(F)c2)NC1=O ({5FAM-AEEEA}-R[Ala(indol-2-yl)][hhhhLys][Phe(3,5-F2)]P[Ac4c]RP; lactam 3-C) | – | – | 1.4
21 | N=C(N)NCCC[C@@H]1NC(=O)C2(CCC2)NC(=O)[C@@H]2CCCN2C(=O)[C@H](Cc2ccccc2Cl)NC(=O)[C@@H](N)CCCCCCCCNC(=O)[C@@H]2CCCN2C1=O (H-[hhhhLys][Phe(2-Cl)]P[Ac4c]RP; lactam 1-C) | 112 | 30 | –
22 | N=C(N)NCCC[C@@H]1NC(=O)C2(CCC2)NC(=O)[C@@H]2CCCN2C(=O)[C@H](Cc2ccc(F)cc2)NC(=O)[C@@H](N)CCCCCCCCNC(=O)[C@@H]2CCCN2C1=O (H-[hhhhLys][Phe(4-F)]P[Ac4c]RP; lactam 1-C) | 422 | 123 | –
23 | N=C(N)NCCC[C@@H]1NC(=O)C2(CC2)NC(=O)[C@@H]2CCCN2C(=O)[C@H](Cc2ccccc2)NC(=O)[C@@H](N)CCCCCCCCNC(=O)[C@@H]2CCCN2C1=O (H-[hhhhLys]FP[Ac3c]RP; lactam 1-C) | 194 | 55.5 | –
24 | Ac-WRFPARP-NH2 | 1060 | 311 | –
25 | Cc1cccc(C[C@@H]2NC(=O)[C@@H](N)CCCCCCCCNC(=O)[C@@H]3CCCN3C(=O)[C@H](CCCNC(=N)N)NC(=O)C3(CCC3)NC(=O)[C@@H]3CCCN3C2=O)c1 (H-[hhhhLys][Phe(3-Me)]P[Ac4c]RP; lactam 1-C) | 1150 | 332 | –
26 | CCc1cccc(C[C@@H]2NC(=O)[C@@H](N)CCCCCCCCNC(=O)[C@@H]3CCCN3C(=O)[C@H](CCCNC(=N)N)NC(=O)C3(CCC3)NC(=O)[C@@H]3CCCN3C2=O)c1 (H-[hhhhLys][X1]P[Ac4c]RP; lactam 1-C) | 4610 | 1330 | –
27 | CC(=O)N[C@@H](CCCNC(=N)N)C(=O)N[C@@H](Cc1c[nH]c2ccccc12)C(=O)N[C@H]1CCCCCCCCNC(=O)[C@@H]2CCCN2C(=O)[C@H](CCCNC(=N)N)NC(=O)[C@H](C)NC(=O)[C@@H]2CCCN2C(=O)[C@H](Cc2ccccc2)NC1=O (Ac-RW[hhhhLys]FPARP; lactam 3-C) | 25 | 6.9 | –
28 | N=C(N)NCCC[C@@H]1NC(=O)C2(CCC2)NC(=O)[C@@H]2CCCN2C(=O)[C@H](Cc2ccccc2F)NC(=O)[C@@H](N)CCCCCCCCNC(=O)[C@@H]2CCCN2C1=O (H-[hhhhLys][Phe(2-F)]P[Ac4c]RP; lactam 1-C) | 102 | 27.5 | –
29 | CC(=O)N[C@@H](CCCNC(=N)N)C(=O)N[C@@H](Cc1c[nH]c2ccccc12)C(=O)N[C@H]1CCCCNC(=O)[C@@H]2CCCN2C(=O)[C@H](CCCNC(=N)N)NC(=O)[C@H](C)NC(=O)[C@@H]2CCCN2C(=O)[C@H](Cc2ccccc2)NC1=O (Ac-RWKFPARP; lactam 3-C) | 11000 | 3320 | –
30 | CC1(C)NC(=O)[C@@H]2CCCN2C(=O)[C@H](Cc2ccccc2)NC(=O)[C@@H](N)CCCCCCCCNC(=O)[C@@H]2CCCN2C(=O)[C@H](CCCNC(=N)N)NC1=O (H-[hhhhLys]FP[Aib]RP; lactam 1-C) | 226 | 67 | –
31 | CC(=O)N[C@@H](CCCNC(=N)N)C(=O)N[C@@H](Cc1c[nH]c2ccccc12)C(=O)N[C@H]1CCCCCNC(=O)[C@@H]2CCCN2C(=O)[C@H](CCCNC(=N)N)NC(=O)[C@H](C)NC(=O)[C@@H]2CCCN2C(=O)[C@H](Cc2ccccc2)NC1=O (Ac-RW[hLys]FPARP; lactam 3-C) | 514 | 136 | –
